Measured values: PMC3028369 (Diabetes, 2011)
pEC50: −log10 of the molar value. Converted amounts (≈) assume the structure as drawn.

Legend:
KKA^Y mice = experiment: Hyperinsulinemic-euglycemic clamp in diabetic KKA^Y mice; type: in vivo, mouse; conditions: 20 mg/kg oral gavage four times at 12-h intervals
In short: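 Insulin-resistant KKAY mice received test compound at 20 mg/kg by oral gavage four times at 12-h intervals. A jugular catheter was placed under anaesthesia 4–5 days earlier. Plasma [3H]glucose was sampled before, during and at the end. HGP was taken basally and under clamp. N = 7; two-tailed Student t test.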

[1] = Oral bioavailability in rats; type: in vivo, rat
Aqueous solubility = type: physicochemical
C57BL/6 mice = experiment: High-fat diet-induced elevated fasting blood glucose; type: in vivo, mouse; conditions: 10 mg/kg/day in high-fat diet for 10 weeks, 4-h fast
In short: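 C57BL/6 mice ate a high-fat diet (55% of calories from fat) for 10 weeks, with or without test compound at 10 mg/kg/day. Blood glucose was measured after a 4-h fast, N = 5.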

mouse aortic ECs [2] = experiment: IL-6 and KC production in mouse aortic ECs; type: cell-based; conditions: for effect on IL-6 production in ECs (ELISA): 16 h, 10 nmol/L CPA, 100 nmol/L CGS21680, 10 nmol/L Cl-IBMECA
In short: (§1)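 Mouse aortic endothelial cells were exposed to the nonselective agonist NECA over a time course. IL-6 and KC were read out as mRNA by quantitative RT-PCR and as secreted protein.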

mouse aortic ECs [3] = experiment: Cyclic AMP accumulation in mouse aortic ECs; type: cell-based; conditions: ECs from C57BL/6 mice
mouse aortic ECs [4] = experiment: IL-6 mRNA induction in mouse aortic ECs; type: cell-based
In short: as §1

[5] = test system: C57BL/6J and adenosine receptor knockout mice; experiment: NECA gavage before glucose tolerance test, fasting glucose and plasma IL-6; type: in vivo, mouse
In short: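 Male 8-week C57BL/6J mice and congenic adenosine receptor knockouts (N = 5) received an oral bolus of vehicle or NECA (0.3 mg/kg) 35 min before an ip GTT (1.25 g/kg). Blood glucose was read by glucometer and AUC calculated. Fasting glucose was taken 35 min after gavage. Plasma IL-6 was measured 4 h after dosing.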

CCCn1c(=O)n(C2CC2)c(=O)c2[nH]c(-c3ccc(N(CC)C(=O)c4cccnc4)nc3)nc21 [ATL-801]
basal HGP rate (KKA^Y mice): markedly reduced | clamp HGP rate (insulin-stimulated state) (KKA^Y mice): markedly reduced | increase in hepatic insulin action (insulin-mediated percent suppression of basal HGP) (KKA^Y mice): 30% | oral bioavailability [1]: 73% | aqueous solubility (Aqueous solubility): 30 µg/mL (≈ 65.3 µM) | diet-induced elevated fasting blood glucose (C57BL/6 mice): significantly reduced

OC[C@H]1O[C@@H](n2cnc3c(NC4CCCC4)ncnc32)[C@H](O)[C@@H]1O [CPA]
effect on IL-6 production in ECs (ELISA) (mouse aortic ECs [2]): without effect

CNC(=O)[C@H]1O[C@@H](n2cnc3c(NCc4cccc(I)c4)nc(Cl)nc32)[C@H](O)[C@@H]1O [Cl-IB-MECA]
effect on IL-6 production in ECs (ELISA) (mouse aortic ECs [2]): without effect

Nc1nc2c(cnn2CCc2ccc(S(=O)(=O)F)cc2)c2nc(-c3ccco3)nn12 [FSPTP]
effect on NECA-induced increase in cyclic AMP (mouse aortic ECs [3]; 1 μmol/L ATL-692, 100 nmol/L FSPTP): not affected

CCNC(=O)[C@H]1O[C@@H](n2cnc3c(N)ncnc32)[C@H](O)[C@@H]1O [NECA, 5′-N-ethylcarboxamidoadensoine]
IL-6 mRNA in ECs (mouse aortic ECs [4]; 1 μmol/L, time course): transient increase | plasma IL-6 ([5]; C57BL/6J mice, 4 h after administration): increase in plasma IL-6 | fasting glucose levels ([5]; C57BL/6 mice, 35 min after gavage): significantly increased | glucose disposal during GTT ([5]; wild-type fasted mice, oral gavage 0.3 mg/kg 35 min before GTT): substantial delay in glucose disposal | cyclic AMP in ECs (mouse aortic ECs [3]; agonist alone): rapid increase in cyclic AMP | IL-6 production (protein) in ECs (mouse aortic ECs [2]; 1 μmol/L, time course): more sustained stimulation | production of the murine IL-8 homolog KC in ECs (mouse aortic ECs [2]; 1 μmol/L, time course): stimulates the production | pEC50 (mouse aortic ECs [2]; read-out: EC50 to stimulate IL-6 production in ECs, ECs from C57BL/6 mice, 24 h): 6.85

CCCCCCOC(=O)[C@]1(O)C[C@@H]2O[C@@]1(C)n1c3ccccc3c3c4c(c5c6ccccc6n2c5c31)C(=O)NC4 [KT5720]
inhibition of IL-6 mRNA induction by NECA (mouse aortic ECs [4]; ECs, inhibitor at 1 μmol/L): significantly inhibited

CCNC(=O)[C@H]1O[C@@H](n2cnc3c(N)nc(NCCc4ccc(CCC(=O)O)cc4)nc32)[C@H](O)[C@@H]1O [CGS21680]
effect on IL-6 production in ECs (ELISA) (mouse aortic ECs [2]): without effect
